High-throughput results as filed in PubChem.
Xi reactivation: activators of inactive X chromosome reactivation, primary screen, imaging, XiGFP fibroblasts, GFP high-content imaging, set 2; XiGFP mouse fibroblasts, % GFP-positive cells imaging, 3 d; cells co-treated with 5-aza-dC sensitizer; scaled so ellipticine positive control = 100%; activation, % at 7.58 µM; 360,000 tested, 0.055% active; AID 743238, 2013;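 active = mean normalized replicate activation at least 10% and every replicate at or above 10%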;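 also: 0% = median of on-plate neutral control wells and 100% = ellipticine 6 µM median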
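Material: XiGFP fibroblasts, SV40-immortalized; Buffer or medium: DMEM containing 5-aza-dC; Compound dosing: single point; Times: 3 days compound exposure.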
SIRT5 inh: SIRT5 desuccinylase inhibitors, primary screen, biochemical, fluorescence imaging, single point, set 5; NAD-dependent protein deacylase sirtuin-5, mitochondrial (Homo sapiens), Q9NXA8; Purified SirT5, succinyl-peptide AMC, trypsin-coupled fluorescence; inhibition, % at 15 µM; 330,000 tested, 1.1% active; AID 652115, 2013; in the data active = inhibition above about 15%
Target sequence (Q9NXA8 whole entry, looked up): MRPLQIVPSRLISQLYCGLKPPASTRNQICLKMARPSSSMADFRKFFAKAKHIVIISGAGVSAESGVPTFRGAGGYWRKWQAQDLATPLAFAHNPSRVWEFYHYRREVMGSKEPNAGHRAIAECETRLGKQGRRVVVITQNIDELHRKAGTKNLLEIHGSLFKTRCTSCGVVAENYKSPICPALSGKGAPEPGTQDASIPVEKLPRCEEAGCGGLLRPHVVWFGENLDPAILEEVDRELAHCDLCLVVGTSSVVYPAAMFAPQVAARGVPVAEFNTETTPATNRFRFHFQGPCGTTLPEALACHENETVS
FGF22 binding: binders of human FGF22 protein, primary screen, FGF22 synaptogenesis inhibitor project, biophysical, thermal shift, single point. Fibroblast growth factor 22 (Homo sapiens), Q9HCT0. recombinant FGF22 thermal shift, SYPRO orange fluorescence; percent of sucrose octasulfate shift, DMSO zero. activity (Tm shift, normalised), % at 9.99 µM. 340,000 tested, 1.5% active. AID 651658, 2012;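 active = mean Tm shift, scaled 0 neutral to 100 positive control, at about 1.3% or above, every replicate too, limit read from the data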
Target sequence (Q9HCT0 whole entry, looked up): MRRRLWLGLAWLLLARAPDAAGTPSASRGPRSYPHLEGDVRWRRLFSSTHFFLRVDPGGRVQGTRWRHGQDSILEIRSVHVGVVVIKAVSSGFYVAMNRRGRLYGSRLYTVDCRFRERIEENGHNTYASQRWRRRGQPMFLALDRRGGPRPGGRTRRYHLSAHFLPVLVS
DENV2 CPE rescue: inhibitors of DENV2 cytopathic effect, primary screen, cell-based, plate reader, single concentration. DENV2-infected cells, cytopathic effect rescue. CPE inhibition, % at 9.99 µM. 350,000 tested, 1.7% active; in the data active = CPE inhibition above about 20%, passing the limit was not always enough; tested in BHK-21 cells;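 also: 0% = median of neutral control wells and 100% = median of positive control wells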
ARNT TACC3 PPI: disruptors of ARNT/TACC3 protein interaction, primary screen, biochemical, AlphaScreen, single concentration. inhibition, % at 9.99 µM. AlphaScreen His-ARNT PAS-B/GST-TACC3 binding, luminescence; TACC3 fragment carries E629A point mutation. 390,000 tested, 0.66% active;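 active = mean inhibition of replicates at least 50% and at least half of replicates each reaching 50%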;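 also: 0% = complete ARNT plus TACC3 wells and 100% = ARNT alone without TACC3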
FN deposition inh: inhibitors of fibronectin matrix deposition, primary screen, AH1F cells, Alexa488-fibronectin fluorescence, plate reader; inhibition, % at 12.6 µM; AH1F fibroblasts, overnight; AID 743247, 2014; 350,000 tested, 0.086% active;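 active = mean inhibition across replicates of 30% or more, regardless of how many single replicates reach that level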;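 also: positive control wells lacked labelled fibronectin entirely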
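Material: AH1F fibroblasts assembling fluorescent fibronectin matrix; amount: 10000 AH1F cells/well; medium: DMEM, 2% serum; reagent: Alexa488-fibronectin, 24 nM final in well; dosing: single compound dose, delivered by pin transfer; incubation: 1 h adhesion, overnight exposure; detection: fluorescence after three HBSS washes, excitation 485 nm, emission 525 nm; measure: fibronectin deposition inhibition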
* marks the source's active call; other numbers are inactive results; i = inactive; u = inconclusive; x = no result given. Only some compounds are listed: those with a hit (about 3.8% of all), similar ones and a draw of the others.

SMILES | Xi reactivation | SIRT5 inh | FGF22 binding | DENV2 CPE rescue | ARNT TACC3 PPI | FN deposition inh
Clc1ccc(C2=NCCN2)cc1 | 0.3 | 111.5* | -0.1 | x | -2.9 | -6.1
N#Cc1ccc(C(=O)N2CCN(S(=O)(=O)c3ccc(Br)s3)CC2)cc1 | 0.0 | -1.0 | 43.8* | 3.0 | -1.8 | 5.6
C[C@@H]1CN([C@@H](C)CO)C(=O)c2cccc(NC(=O)C3CC3)c2O[C@H]1CN(C)CC1CCCCC1 | -1.2 | -1.7 | -0.1 | -6.9 | 4.7 | x
COCCNC(=O)C1CC2Cn3c(nc4cc(C)c(C)cc43)C2N1C (configuration not stated) | -0.5 | x | -0.4 | 29.1* | -10.5 | 2.2
O=C(N[C@@H]1CC[C@@H](CCn2cc(-c3ccc(F)cc3)nn2)O[C@@H]1CO)c1cnccn1 | -0.4 | 15.1* | -0.1 | 1.7 | 3.4 | x
O=C1O[C@@H](c2ccccc2)[C@@H](c2ccccc2)N2[C@@H](c3ccc(OCCO)cc3)[C@]3(C(=O)Nc4ccc(C#CC5=CCCCC5)cc43)[C@@H](C(=O)N3CCN(c4ncccn4)CC3)[C@H]12 | x | 7.0 | -0.4 | 2.4 | 31.3 | x
O=S(=O)([N-]c1nc2ccccc2nc1-[n+]1ccccc1)c1ccccc1 | x | x | x | x | -0.2 | x
N#CC1=C(N)N2C(=C(C#N)C1c1cccc(Br)c1)Nc1ccccc12 (configuration not stated) | -0.1 | -0.3 | 42.9* | 1.0 | -3.3 | 7.3
COc1ccc2cc3cc(C(=O)N4CCCCCC4)oc3nc2c1 | x | x | x | x | -2.0 | x
CCOC(=O)C[C@@H]1OC[C@H](Cc2ccccc2)N1S(=O)(=O)c1ccc(C)cc1 | -0.1 | 1.8 | -0.3 | -4.4 | x | 4.3
NC(N)=N/N=C/c1ccccc1Cl | 0.0 | 18.1* | 0.1 | -7.5 | i | -1.8
CN(C)CC(=O)N[C@H]1C=C[C@H](CC(=O)NCc2ccc(Cl)cc2)O[C@@H]1CO | 0.3 | 0.4 | -0.1 | 0.0 | 3.3 | 5.6
COC(=O)C[C@H]1CC[C@@H]2[C@H](COc3ccc(NC(=O)Nc4ccc(C)cc4)cc3C(=O)N2C)O1 | 0.2 | 1.8 | 0.3 | 1.7 | -2.5 | -6.7
C[C@H]1CN([C@@H](C)CO)C(=O)CCCn2cc(nn2)CO[C@@H]1CN(C)Cc1ccc(C(=O)O)cc1 | 0.0 | -1.7 | -0.1 | -5.6 | x | 7.3
CC(C)CCNC(=O)NC(=O)CSc1nnc2ccccn12 | x | x | x | x | -5.9 | x
Cc1ncc(CO)c(/C=N/NC(=O)c2ccoc2C)c1O | 0.0 | -5.0 | -0.3 | -10.0 | x | 2.5
O=C(CSc1nnc2ccc(-c3ccccn3)nn12)Nc1ccc(F)cc1F | 0.4 | -3.3 | 0.1 | 1.6 | -1.7 | 6.0
CCCNC(=O)Nc1ccc2c(c1)C(=O)N(C)[C@@H]1CC[C@H](CC(=O)NC3CCC3)O[C@H]1CO2 | 0.1 | -1.0 | -0.4 | 8.4 | -69.4 | -9.0
O=C(NC(=S)Nc1ccc(CN2CCOCC2)cc1)c1ccco1 | -0.1 | -2.4 | 0.0 | 1.9 | 32.4 | -2.8
CO[C@H](CN(C)S(=O)(=O)c1cccc(Cl)c1)[C@@H](C)CN([C@H](C)CO)S(=O)(=O)c1ccc(Cl)cc1 | 0.3 | -0.4 | -0.1 | 4.3 | -1.7 | -6.8
Clc1ccc(-n2nnnc2SCc2cn3ccccc3n2)cc1 | x | x | x | x | 3.2 | x
C[C@@H]1CCCCO[C@H](CN(C)CC2CC2)[C@@H](C)CN([C@H](C)CO)C(=O)c2cc(NS(=O)(=O)c3cccs3)ccc2O1 | 0.3 | x | -0.1 | -4.8 | -2.9 | x
O=C(N/N=C1/CCCc2ccccc21)c1cc([N+](=O)[O-])cc([N+](=O)[O-])c1 | 0.0 | 1.1 | 42.9* | -4.1 | x | -20.0
Cc1ccccc1S(=O)(=O)N1CC[C@@H]2[C@H]1c1cc(Br)ccc1N(C)[C@H]2CO | 0.1 | x | -0.2 | 66.3* | x | -12.5
COc1ccc2c3c([nH]c2c1)[C@H](CO)N(S(=O)(=O)c1cn(C)cn1)CC31CCN(CC2CCCCC2)CC1 | 0.0 | -0.1 | x | u | x | -11.4
SMILES | Xi reactivation | SIRT5 inh | FGF22 binding | DENV2 CPE rescue | ARNT TACC3 PPI | FN deposition inh
C[C@@H]1CCCCO[C@H](CN(C)C(=O)Nc2cccc3ccccc23)[C@H](C)CN([C@@H](C)CO)C(=O)c2cc(NS(=O)(=O)c3cn(C)cn3)ccc2O1 | 0.2 | x | -0.1 | -10.6 | 0.4 | x
COc1ccc(-c2csc(NC(=O)c3ccc(S(C)(=O)=O)cc3)n2)cc1 | 0.0 | -3.1 | 0.4 | 7.8 | 3.4 | -11.6
Cc1c(NC(=O)CN2CCN(c3ccc(O)cc3)CC2)c(=O)n(-c2ccccc2)n1C | 0.0 | 0.7 | -1.8 | -3.5 | 6.5 | -5.0
COc1ccc(-c2[nH]ncc2[C@@H]2C[C@H]3CN(Cc4ccccc4C)C(=O)[C@]34CCCN24)cc1 | -0.1 | 1.7 | 43.5* | 2.6 | x | -6.9
CC(C)(C)c1cnnn1-c1ccc(/C=N/Nc2ccc([N+](=O)[O-])cc2)cc1 | 0.0 | 1.8 | 43.0* | 2.6 | -4.3 | 0.5
CCCN1CCN(CCCNC(=O)C(CC)n2nc(C)c3sc4ccccc4c3c2=O)CC1 (configuration not stated) | 0.1 | 1.1 | -0.1 | -0.6 | -1.3 | -2.9
O=C(Nc1ccccc1SC(=O)c1ccccc1)c1ccccc1 | 0.4 | -7.3 | 0.0 | -0.4 | x | -6.2
O=C(NCc1ccccc1)[C@@H]1[C@@H](CO)[C@@H]2Cn3c(cccc3=O)[C@@H]2N1Cc1ccccc1F | 0.0 | -0.9 | 0.1 | 22.9* | -1.8 | x
COc1ccc(-c2ccc3n(c2=O)C[C@@H]2[C@@H](CO)[C@H](C(=O)NCC4CC4)[C@H]3N2S(C)(=O)=O)cc1 | -0.1 | -92.7 | 0.0 | 0.6 | -10.2 | x
O=C(c1ccc(NC2=NC3CS(=O)(=O)CC3S2)cc1)N1CCN(c2ccc([N+](=O)[O-])cc2)CC1 (configuration not stated) | 0.0 | -7.2 | -0.3 | 38.6* | 1.9 | -5.2
COCC(=O)Nc1ccc2c(c1)C(=O)N(C)C[C@@H](OC)[C@H](C)CN(C(=O)NC(C)C)[C@@H](C)CO2 | 0.4 | -4.3 | -0.1 | -2.1 | -5.4 | 1.1
C[C@@H]1CN([C@@H](C)CO)C(=O)c2cc(NC(=O)Cn3cnnn3)ccc2O[C@@H]1CN(C)Cc1ccc(Cl)c(Cl)c1 | 0.0 | -2.6 | -0.1 | 51.7* | 20.0 | x
CC(C)CC#Cc1ccc2c(c1)O[C@H](CN(C)C(=O)Nc1ccccc1F)[C@H](C)CN([C@H](C)CO)S2(=O)=O | -1.1 | 17.7* | -0.4 | 32.3* | 0.5 | 3.2
